As usually defined, the Cmax is the peak of the concentration-time curve. A word on the bioavailability: it is the share of a dose that reaches the circulation, judged against a reference dose that is usually intravenous.

Active and inactive are the calls of the source. The rule behind the calls is not given here.

Data set [1] can be described thus: Cmax in Sprague-Dawley rat at 50 mg/kg, po administered as single dose via gavage by LC/MS analysis. The class given is ADME, organism-based. Set-up: dose 50 mg/kg, route oral. To be noted: in vivo. A digest of the protocol: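 Single dose in rats; venous blood (100 µL) drawn at 0, 0.5, 1, 2, 4, 8 and 12 h, plasma separated by centrifugation and held at -20 °C. Compound measured by LC/MS; Cmax, Tmax, t1/2 and AUC derived from the concentration–time data.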

Data set [2] deals with BMDM. Nature of the data set: Antiinflammatory activity in LPS-induced C57BL/6J mouse BMDM cells assessed as suppression of M1 macrophage-stimulated Th17 cell population by measuring decrease in Il17 level at 300 nM measured after 48 hrs by ELISA. The class given is functional, cell-based. The procedure, abridged: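 Supernatant collected from the 72 h coculture of CFSE-labelled naïve CD4+ T cells (anti-CD3/anti-CD28, 500 ng/ml each, 1:1) with BMDMs pretreated 48 h with 50 ng/ml LPS plus 300 nM compound. IFN-γ or IL-17A quantified by ELISA. Mean ± SEM, at least three independent experiments.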
Background: ELISA stands for enzyme-linked immunosorbent assay.

A short description of data set [3]: Oral bioavailability in Sprague-Dawley rat at 50 mg/kg administered as single dose via gavage by LC/MS analysis. The class given is ADME, organism-based. To be noted: in vivo.
Data set [4] concerns Mus musculus. The data set can be described thus: Antiinflammatory activity in C57BL/6J mouse model of MOG (35 to 55 residues)/pertussis toxin/complete Freund's adjuvant-induced experimental allergic encephalomyelitis assessed as TH1 cell population in spinal cord by measuring IFNgamma level at 200 mg/kg, ig administered daily starting from 7 days post-immunization measured after 14 to 21 days post-immunization by flow cytometry analysis (reference value: 22.3%). The class given is functional. The procedure, abridged: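 EAE induced with MOG35-55 (2 mg/ml in PBS) emulsified in CFA containing 4 mg/ml heat-killed M. tuberculosis H37Ra, injected s.c. into the neck and both hindlegs. Drug in saline daily from day 7. Between days 13 and 19, CNS mononuclear cells were taken by collagenase IV digestion and a 70%/30% Percoll gradient. Cells were restimulated 5 h with brefeldin A 2 µg/ml, PMA 0.1 µg/ml and ionomycin 0.5 µg/ml, stained for surface CD4, fixed and permeabilised, then stained intracellularly for IFN-γ/IL-17A. Analysed by flow cytometry; n=4 mice per group.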
(In flow cytometry, cells or beads pass a laser one at a time.)

Data set [5] deals with BMDM. Nature of the data set: Modulation of M1 polarization in C57BL/6J mouse BMDM cells assessed as up regulation of TNFalpha expression at 300 nM measured after 4 to 24 hrs by Western blot analysis. Format: cell-based. To be noted: 0.3 µM. The procedure, abridged:
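BMDMs lysed in pH 7.6 buffer with 1% Triton X-100, phosphatase inhibitor and 1 mM PMSF. Proteins separated by SDS-PAGE, blotted to PVDF and probed with anti-Arg-1, anti-Ym1 or anti-TNF-α, then ECL detection; GAPDH as loading control.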
(In general: A western blot detects proteins with antibodies after separation by electrophoresis.)

Data set [6] concerns Mus musculus. Nature of the data set: Induction of M2 polarization in C57BL/6J mouse model of MOG (35 to 55 residues)/pertussis toxin/complete Freund's adjuvant-induced experimental allergic encephalomyelitis assessed as CD206 level in spleen at 200 mg/kg, ig administered daily starting from 7 days post-immunization measured after 13 to 19 days post-immunization by flow cytometry analysis (reference value: 23.4%). Format: functional. A digest of the protocol: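 MOG35-55/CFA EAE mice were dosed daily in saline from day 7 and sampled between days 13 and 19. Cells came from spleen and dLN by mechanical dissociation and from CNS by collagenase IV/Percoll. They were stained for F4/80 with CD206 (M2) or CD86 (M1), and each was read by flow cytometry as a percentage of total F4/80+ macrophages.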

Data set [7] deals with BMDM. Nature of the data set: Modulation of M2 polarization in C57BL/6J mouse BMDM cells assessed as up regulation of CD206 expression measured after 24 hrs by FACS analysis. The class given is functional, cell-based. The procedure, abridged:
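BMDMs exposed to compound (300 nM, or a range of concentrations) for 24 h. Stained for F4/80 and CD206; % CD206+F4/80+ cells read by flow cytometry. Mean ± SEM, at least three independent experiments.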

The compound `Cl.Cn1ncc(Cl)c1-c1ccc(C(=O)N[C@@H]2CNCC[C@H]2c2cccc(F)c2)cc1` came in with a Cmax in data set [1] of 313 ng/mL. In addition, in the data set on BMDM [2], the result was Active. In addition, in data set [3], the bioavailability is 50.6%. Further, the Activity was 11.4% with Mus musculus [4], “Non-Toxic” in the data set on BMDM [5], 37.2% in the data set with Mus musculus [6] and “Dose-dependent effect” in the data set on BMDM [7].

The record behind these values is ChEMBL document CHEMBL4339193, “Phenotypic Screening-Based Identification of 3,4-Disubstituted Piperidine Derivatives as Macrophage M2 Polarization Modulators: An Opportunity for Treating Multiple Sclerosis” (J Med Chem, 2019).
